In ChEMBL document CHEMBL1765072, “Inhibition of amyloidogenesis by nonsteroidal anti-inflammatory drugs and their hybrid nitrates” (J Med Chem, 2011):
Calls of active or inactive are those of the source. The calls are words filed in the database; no cut-off is given here.

Key:
[1] = Ratio of drug level in brain to plasma in C57BL/6 mouse at 10 mg/kg, ip after 30 mins; type: ADME, organism-based; set-up: dose 10 mg/kg, route intraperitoneal; details: read-out: BPR
In short: (§1)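 Male C57BL/6 mice (25 g) dosed i.p. with 10 mg/kg in DMSO/H₂O 1:1, sacrificed at 30 or 120 min. Brain extracted by methanol homogenization and plasma by acetonitrile, then C18 LC-MS/MS with MRM m/z 361→200 in positive mode. Quantified against a 4–500 ng/mL standard curve; N=4, mean and s.e.m.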

[2] = Ratio of drug level in brain to plasma in C57BL/6 mouse at 10 mg/kg, ip after 120 mins; type: ADME, organism-based; set-up: dose 10 mg/kg, route intraperitoneal; details: read-out: BPR; in short: as §1
[3] = Cytotoxicity against mouse RAW264.7 cells assessed as cell viability at 10 uM after 24 hrs by MTT assay relative to control; type: cell-based; details: read-out: Activity
In short: (§2)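 RAW 264.7 cells given 0.5 mg/ml MTT in medium for 4 h, washed with PBS; formazan dissolved in DMSO, shaken 30 min, absorbance read at 570 nm against a 630 nm reference. Viability expressed relative to DMSO control.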

[4] = system: N2a; test: Antiamyloidogenic activity in mouse N2A cells assessed as degradation of amyloid beta (1 to 42) level at 10 uM treated 24 hrs before amyloid beta (1 to 42) challenge measured after 8 hrs by MALDI/TOF analysis; type: functional, cell-based
In short: (§3)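 Wild-type N2a cells in DMEM with 0.2 % FBS, drug-treated after PBS wash; conditioned media collected (18 h per methods, 24 h per text), NaN₃ added, centrifuged, then mixed with Aβ1–40 + Aβ1–42 and incubated 8 h at 37 °C. Cell-free media served as control. Aβ measured by 4G8/6E10 immunoprecipitation and MALDI-TOF, normalized to Aβ1–43 spike and to media control; mean and s.d.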

[5] = system: RAW264.7; test: Antiinflammatory activity against mouse RAW264.7 cells assessed as LPS-induced nitrate production at 10 uM treated 30 mins before LPS challenge measured after 24 hrs by Griess reagent method relative to control
[6] = system: N2a; test: Antiamyloidogenic activity in mouse N2A cells transfected with human APP Swedish mutant assessed as amyloid beta (1 to 42) level at 1 uM after 24 hrs by ELISA relative to control
[7] = system: N2a; test: Antiamyloidogenic activity in mouse N2A cells assessed as degradation of amyloid beta (1 to 40) level at 10 uM treated 24 hrs before amyloid beta (1 to 40) challenge measured after 8 hrs by MALDI/TOF analysis; type: functional, cell-based; in short: as §3
[8] = system: N2a; test: Antiamyloidogenic activity in mouse N2A cells assessed as reduction of amyloid beta (1 to 42)/(1 to 40) ratio at 10 uM treated 24 hrs before amyloid beta (1 to 42)/(1 to 40) challenge measured after 8 hrs by MALDI/TOF analysis; type: functional, cell-based; in short: as §3
[9] = system: RAW264.7; test: Antiinflammatory activity against mouse RAW264.7 cells assessed as LPS-induced nitrate production at 100 uM treated 30 mins before LPS challenge measured after 24 hrs by Griess reagent method relative to control
[10] = system: N2a; test: Antiamyloidogenic activity in mouse N2A cells transfected with human APP Swedish mutant assessed as amyloid beta (1 to 42) level at 100 uM after 24 hrs by ELISA relative to control
[11] = Cytotoxicity against mouse RAW264.7 cells assessed as cell viability at 100 uM after 24 hrs by MTT assay relative to control; type: cell-based; details: read-out: Activity; in short: as §2
[12] = system: N2a; test: Antiamyloidogenic activity in mouse N2A cells transfected with human APP Swedish mutant assessed as increase of amyloid beta (1 to 40) level at 200 uM after 24 hrs by ELISA; type: functional, cell-based
[13] = system: N2a; test: Antiamyloidogenic activity in mouse N2A cells transfected with human APP Swedish mutant assessed as increase of amyloid beta (1 to 42) level at 200 uM after 24 hrs by ELISA relative to control; type: functional
[14] = system: N2a; test: Antiamyloidogenic activity in mouse N2A cells transfected with human APP Swedish mutant assessed as effect on amyloid beta (1 to 37) level at 200 uM after 24 hrs by ELISA; type: functional, cell-based
[15] = system: N2a; test: Antiamyloidogenic activity in mouse N2A cells transfected with human APP Swedish mutant assessed as increase of amyloid beta (1 to 42)/(1 to 40) ratio at 200 uM after 24 hrs by ELISA; type: functional, cell-based
[16] = system: N2a; test: Antiamyloidogenic activity in mouse N2A cells transfected with human APP Swedish mutant assessed as increase of amyloid beta (1 to 42) level at 200 uM after 24 hrs by ELISA; type: functional, cell-based
[17] = system: N2a; test: Antiamyloidogenic activity in mouse N2A cells transfected with human APP Swedish mutant assessed as effect on amyloid beta (1 to 38) level at 200 uM after 24 hrs by ELISA; type: functional, cell-based
[18] = system: N2a; test: Antiamyloidogenic activity in mouse N2A cells assessed as degradation of amyloid beta (1 to 40) level at 1 uM treated 24 hrs before amyloid beta (1 to 40) challenge measured after 8 hrs by MALDI/TOF analysis; type: functional, cell-based; in short: as §3
[19] = system: N2a; test: Antiamyloidogenic activity in mouse N2A cells transfected with human APP Swedish mutant assessed as increase of amyloid beta (1 to 42)/(1 to 40) ratio at 100 uM after 24 hrs by ELISA; type: functional, cell-based
[20] = system: N2a; test: Antiamyloidogenic activity in mouse N2A cells assessed as reduction of amyloid beta (1 to 42)/(1 to 40) ratio at 1 uM treated 24 hrs before amyloid beta (1 to 42)/(1 to 40) challenge measured after 8 hrs by MALDI/TOF analysis; type: functional, cell-based; in short: as §3
[21] = system: N2a; test: Antiamyloidogenic activity in mouse N2A cells transfected with human APP Swedish mutant assessed as increase of amyloid beta (1 to 42) level at 100 uM after 24 hrs by ELISA; type: functional, cell-based
[22] = system: N2a; test: Antiamyloidogenic activity in mouse N2A cells transfected with human APP Swedish mutant assessed as increase of amyloid beta (1 to 40) level at 100 uM after 24 hrs by ELISA; type: functional, cell-based
[23] = system: N2a; test: Antiamyloidogenic activity in mouse N2A cells assessed as degradation of amyloid beta (1 to 42) level at 1 uM treated 24 hrs before amyloid beta (1 to 42) challenge measured after 8 hrs by MALDI/TOF analysis; type: functional, cell-based; in short: as §3

For `CC(C(=O)NCCCCO[N+](=O)[O-])c1ccc(-c2ccccc2)c(F)c1` (stereo not drawn), the Kp at 0.5 h [1] was 37 and the Kp at 2 h [2] was 13.
With `CSc1ccc(/C=C2/C=C(CC(=O)O)c3cc(F)ccc32)cc1` the viability at 24 h, 10 µM [3] was 100%, the Activity [4] was “Active” and the level, % of control at 10 µM [5] was 47.5%. The level, % of control at 1 µM [6] was 80.8%, the Activity [7] was “Active” and the Activity [8] was “Active”.
Work on `COc1ccc2c(c1)c(CC(=O)O)c(C)n2C(=O)c1ccc(Cl)cc1` [INDOMETHACIN] yielded a viability at 24 h, 10 µM [3] of 98.7%, a level, % of control at 10 µM [5] of 70.9% and a level, % of control at 1 µM [6] of 108%. For the same compound, the level, % of control at 100 µM [9] was 39.8%, the level, % of control at 100 µM [10] was 76.7% and the viability at 24 h, 100 µM [11] was 92%.
With `CC(C)OC(=O)C(C)(C)Oc1ccc(C(=O)c2ccc(Cl)cc2)cc1` [FENOFIBRATE] the Activity [12] was “Active”, the “fold change (FC)” value [13] was 3 and the Activity [14] was “Active”. The Activity [15] was “Active”, the Activity [16] was “Active” and the Activity [17] was “Active”.
For `CC(C(=O)OCCCCO[N+](=O)[O-])c1ccc(-c2ccccc2)c(F)c1` (stereo not drawn), the Activity [18] was “Active”, the Activity [19] was “Active” and the Activity [20] was “Active”. The level, % of control at 100 µM [9] was 49.8%, the Activity [21] was “Active” and the Activity [22] was “Active”. The Activity [23] was “Active” and the viability at 24 h, 100 µM [11] was 108%.
